Experimental data from ChEMBL document CHEMBL1157352, “Potent, Plasmodium-selective farnesyltransferase inhibitors that arrest the growth of malaria parasites: structure-activity relationships of ethylenediamine-analogue scaffolds and homology model validation” (J Med Chem, 2008).

Experiments:
Plasmodium falciparum [1] = assay: Inhibition of Plasmodium falciparum PFT at 5 nM
[2] = Selectivity for Plasmodium falciparum PFT over rat PFT
[3] = Inhibition of rat PFT by scintillation proximity assay
Plasmodium falciparum [4] = assay: Inhibition of Plasmodium falciparum PFT at 50 nM
[5] = Inhibition of Plasmodium falciparum PFT
Plasmodium falciparum [6] = assay: Antimalarial activity in Plasmodium falciparum K1 infected erythrocytes by [3H]hypoxanthine uptake; type: functional; details: K1, 72 h, read-out: ED50 (the source's name)
How it was run: (§1)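 Parasites kept per Trager–Jensen in RPMI-1640 with 2 mM L-glutamine, 25 mM HEPES, 33 mM NaHCO3, gentamicin, 20% heat-inactivated human A+ plasma. Compound in DMSO added to culture at 0.5% parasitemia and hematocrit; 37 °C, 5% CO2/5% O2/90% N2, 48 h. [8-3H]hypoxanthine (0.3 µCi) added for a further 24 h, then harvested and scintillation-counted. Uninfected-RBC background subtracted; DMSO vehicle taken as 100% growth. ED50 by linear regression.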

Plasmodium falciparum [7] = assay: Antimalarial activity in Plasmodium falciparum 3D7 infected erythrocytes as [3H]hypoxanthine uptake; type: functional; details: 3D7, 72 h, read-out: ED50 (the source's name); how it was run: as §1

| Compound | inhibition (Plasmodium falciparum [1]) [%] | Selectivity ratio [2] | IC50 [3] [nM] | inhibition (Plasmodium falciparum [4]) [%] | IC50 [5] [nM] | EC50 (Plasmodium falciparum [6]) [nM] | EC50 (Plasmodium falciparum [7]) [nM] |
| --- | --- | --- | --- | --- | --- | --- | --- |
| Cn1cnc(S(=O)(=O)N(CCN(Cc2cncn2C)c2ccc(C#N)cc2)CC2CCN(C(=O)OC(C)(C)C)CC2)c1 | 81 | 117 | 140 | 96 | – | – | – |
| Cn1cnc(S(=O)(=O)N(CCCN(Cc2cncn2C)c2ccc(C#N)cc2)CC2CCN(C(=O)OC(C)(C)C)CC2)c1 | 73 | – | – | 94 | 1 | – | – |
| Cn1cnc(S(=O)(=O)N(Cc2ccccc2)[C@H]2CC[C@@H](N(Cc3cncn3C)c3ccc(C#N)cc3)CC2)c1 | – | – | – | 23 | – | 2750 | – |
| Cn1cnc(S(=O)(=O)N(CCCN(Cc2cncn2C)c2ccc(C#N)cc2)Cc2ccccc2)c1 | 16 | – | – | 71 | – | 2650 | – |
| Cn1cnc(S(=O)(=O)N(CCN(Cc2cncn2C)c2ccc(C#N)cc2)Cc2ccsc2)c1 | 91 | – | – | 100 | – | 240 | 150 |
| Cn1cnc(S(=O)(=O)N(Cc2ccsc2)CC(C)(C)N(Cc2cncn2C)c2ccc(C#N)cc2)c1 | – | – | – | 70 | – | – | 2450 |
| Cn1cnc(S(=O)(=O)N(CC2CCN(C(=O)OC(C)(C)C)CC2)[C@H]2CC[C@H](N(Cc3cncn3C)c3ccc(C#N)cc3)CC2)c1 | – | – | – | 0 | – | 1200 | – |
| Cn1cnc(S(=O)(=O)N(CC2CCN(C(=O)OC(C)(C)C)CC2)[C@H]2CC[C@@H](N(Cc3cncn3C)c3ccc(C#N)cc3)CC2)c1 | – | – | – | 0 | – | 650 | – |
| Cn1cnc(S(=O)(=O)N(CC2CCN(C(=O)OC(C)(C)C)CC2)CC(C)(C)N(Cc2cncn2C)c2ccc(C#N)cc2)c1 | – | 136 | 150 | 87 | 1.1 | – | – |
| Cc1ccccc1CN(CC(C)(C)N(Cc1cncn1C)c1ccc(C#N)cc1)S(=O)(=O)c1cn(C)cn1 | 91 | – | – | 98 | – | – | – |
| Cc1ccccc1CN(CCCN(Cc1cncn1C)c1ccc(C#N)cc1)S(=O)(=O)c1cn(C)cn1 | 24 | – | – | 76 | – | – | – |
| Cc1ccccc1CN(CCN(Cc1cncn1C)c1ccc(C#N)cc1)S(=O)(=O)c1cn(C)cn1 | 95 | – | – | 99 | – | – | – |
| Cn1cnc(S(=O)(=O)N(CC2CCN(c3ncccn3)CC2)CC(C)(C)N(Cc2cncn2C)c2ccc(C#N)cc2)c1 | 93 | – | – | 100 | – | – | – |
| Cn1cnc(S(=O)(=O)N(CCCN(Cc2cncn2C)c2ccc(C#N)cc2)CC2CCN(c3ncccn3)CC2)c1 | 62 | – | – | 93 | – | – | – |
| Cn1cnc(S(=O)(=O)N(CCCN(Cc2cncn2C)c2ccc(C#N)cc2)Cc2ccsc2)c1 | 18 | – | – | 73 | – | – | – |
| Cn1cnc(S(=O)(=O)N(CCN(Cc2cncn2C)c2ccc(C#N)cc2)CC2CCN(c3ncccn3)CC2)c1 | 74 | – | – | 96 | – | – | – |
| Cn1cnc(S(=O)(=O)N(CCN(Cc2cncn2C)c2ccc(C#N)cc2)Cc2ccccc2)c1 | 86 | – | – | 98 | – | – | – |
| Cn1cnc(S(=O)(=O)N(Cc2ccccc2)CC(C)(C)N(Cc2cncn2C)c2ccc(C#N)cc2)c1 | 88 | – | – | 100 | – | – | – |
| Cn1cnc(S(=O)(=O)N(Cc2ccccc2)[C@H]2CC[C@H](N(Cc3cncn3C)c3ccc(C#N)cc3)CC2)c1 | – | – | – | 73 | – | – | – |
| Cn1cnc(S(=O)(=O)N(CC2CCN(C(=O)OC(C)(C)C)CC2)[C@@H]2CCC[C@@H]2N(Cc2cncn2C)c2ccc(C#N)cc2)c1 (racemic) | 3 | > 2.9 | > 1000 | 2 | 350 | 1250 | – |

| Compound | inhibition (Plasmodium falciparum [1]) [%] | Selectivity ratio [2] | IC50 [3] [nM] | inhibition (Plasmodium falciparum [4]) [%] | IC50 [5] [nM] | EC50 (Plasmodium falciparum [6]) [nM] | EC50 (Plasmodium falciparum [7]) [nM] |
| --- | --- | --- | --- | --- | --- | --- | --- |
| Cn1cnc(S(=O)(=O)N(CC2CCN(c3ncccn3)CC2)[C@@H]2CCC[C@@H]2N(Cc2cncn2C)c2ccc(C#N)cc2)c1 (racemic) | 10 | – | – | 0 | – | 2500 | 3000 |
| Cn1cnc(S(=O)(=O)N(Cc2ccsc2)[C@H]2CCC[C@@H]2N(Cc2cncn2C)c2ccc(C#N)cc2)c1 (racemic) | 11 | – | – | 57 | – | 2700 | 2700 |
| Cc1ccccc1CN([C@@H]1CC[C@@H](N(Cc2cncn2C)c2ccc(C#N)cc2)C1)S(=O)(=O)c1cn(C)cn1 (racemic) | – | – | – | 33 | – | 2200 | 2400 |
| Cc1ccccc1CN([C@@H]1CCC[C@@H]1N(Cc1cncn1C)c1ccc(C#N)cc1)S(=O)(=O)c1cn(C)cn1 (racemic) | 16 | – | – | 17 | – | 2800 | 2800 |
| Cn1cnc(S(=O)(=O)N(Cc2ccsc2)[C@@H]2CCC[C@@H]2N(Cc2cncn2C)c2ccc(C#N)cc2)c1 (racemic) | 0 | – | – | 9 | – | 4200 | > 5000 |
| Cc1ccccc1CN([C@H]1CC[C@@H](N(Cc2cncn2C)c2ccc(C#N)cc2)C1)S(=O)(=O)c1cn(C)cn1 (racemic) | – | – | – | 24 | – | 2600 | 2400 |
| Cn1cnc(S(=O)(=O)N(CC2CCN(c3ncccn3)CC2)[C@H]2CC[C@@H](N(Cc3cncn3C)c3ccc(C#N)cc3)C2)c1 (racemic) | – | – | – | 6 | – | 720 | 600 |
| Cc1ccccc1CN([C@H]1CCC[C@@H]1N(Cc1cncn1C)c1ccc(C#N)cc1)S(=O)(=O)c1cn(C)cn1 (racemic) | 12 | – | – | 35 | – | 3200 | 3000 |
| Cn1cnc(S(=O)(=O)N(CC2CCN(C(=O)OC(C)(C)C)CC2)[C@H]2CC[C@@H](N(Cc3cncn3C)c3ccc(C#N)cc3)C2)c1 (racemic) | 33 | – | – | 83 | – | 125 | 300 |
| Cn1cnc(S(=O)(=O)N(CC2CCN(c3ncccn3)CC2)[C@@H]2CC[C@@H](N(Cc3cncn3C)c3ccc(C#N)cc3)C2)c1 (racemic) | – | – | – | 38 | – | 1500 | 2600 |
| Cn1cnc(S(=O)(=O)N(CC2CCN(c3ncccn3)CC2)[C@H]2CCC[C@@H]2N(Cc2cncn2C)c2ccc(C#N)cc2)c1 (racemic) | 12 | – | – | 28 | – | 750 | 2600 |
| Cn1cnc(S(=O)(=O)N(Cc2ccccc2)[C@@H]2CC[C@@H](N(Cc3cncn3C)c3ccc(C#N)cc3)C2)c1 (racemic) | 65 | – | – | 93 | – | 145 | 340 |
| Cn1cnc(S(=O)(=O)N(Cc2ccccc2)[C@H]2CCC[C@@H]2N(Cc2cncn2C)c2ccc(C#N)cc2)c1 (racemic) | 20 | – | – | 42 | – | 2350 | 3100 |
| Cn1cnc(S(=O)(=O)N(Cc2ccccc2)[C@H]2CC[C@@H](N(Cc3cncn3C)c3ccc(C#N)cc3)C2)c1 (racemic) | 4 | – | – | 40 | – | – | 700 |
| Cn1cnc(S(=O)(=O)N(CC2CCN(C(=O)OC(C)(C)C)CC2)[C@H]2CCC[C@@H]2N(Cc2cncn2C)c2ccc(C#N)cc2)c1 (racemic) | 41 | > 100 | > 1000 | 82 | 10 | – | 2650 |
| Cn1cnc(S(=O)(=O)N(Cc2ccccc2)[C@@H]2CCC[C@@H]2N(Cc2cncn2C)c2ccc(C#N)cc2)c1 (racemic) | 0 | – | – | 0 | – | – | > 5000 |
| Cn1cnc(S(=O)(=O)N(CC2CCN(C(=O)OC(C)(C)C)CC2)[C@@H]2CC[C@@H](N(Cc3cncn3C)c3ccc(C#N)cc3)C2)c1 (racemic) | 86 | – | – | 97 | 3.1 | – | 310 |
| Cn1cnc(S(=O)(=O)N(Cc2ccsc2)[C@@H]2CC[C@@H](N(Cc3cncn3C)c3ccc(C#N)cc3)C2)c1 (racemic) | – | – | – | 56 | – | 1200 | 1500 |
| Cn1cnc(S(=O)(=O)N(Cc2ccsc2)[C@H]2CC[C@@H](N(Cc3cncn3C)c3ccc(C#N)cc3)C2)c1 (racemic) | – | – | – | 15 | – | 2500 | 2400 |
